Sampled rows, rich in hits. Any-hit rate of the full collection: about 2.5%.
MEKK3 PB1 HTS: MEKK3-MEK5 PB1 interaction, increase or decrease. binding response (% of control), % at 10 µM. 290,000 tested, 1.4% active. bead-based flow cytometry, Alexa488-MEK5 binding to MEKK3; actives lie on both sides; 0 = blocked by unlabeled MEK5, 100 = vehicle. AID 1529. Q99759;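 active means binding response more than 3 SD above or below the average of its plate-row segment, actives on both sides; inconclusive means wells at one plate position flagged as instrument error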;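 further: Alexa488 bead fluorescence after subtracting the streptavidin-only scavenger bead signal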
MEKK2 WT-MEK5: raises or lowers MEK5 binding to wildtype human MEKK2 PB1 domain. Q9Y2U5. bead flow cytometry, Alexa488-MEK5 binding to MEKK2 WT; actives lie on both sides. binding response (% of control), % at 10 µM. 290,000 tested, 1.1% active; in the data active means binding response below about 67% or above about 130%; inconclusive means no clear call, values can overlap the other calls; inactive means in between
Rce1 inhib: yeast Ras-converting enzyme inhibition | Q03530 | yeast membranes, quenched prenylated peptide cleavage fluorescence | calls only | 290,000 tested, 0.27% active;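 active means fall in fluorescence gain of 50% or more versus controls, with final raw signal at or below 3038400; inconclusive means same 50% fall but final raw signal above 3038400; inactive means fall in fluorescence gain under 50%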
Target sequence (Q03530 whole entry, looked up): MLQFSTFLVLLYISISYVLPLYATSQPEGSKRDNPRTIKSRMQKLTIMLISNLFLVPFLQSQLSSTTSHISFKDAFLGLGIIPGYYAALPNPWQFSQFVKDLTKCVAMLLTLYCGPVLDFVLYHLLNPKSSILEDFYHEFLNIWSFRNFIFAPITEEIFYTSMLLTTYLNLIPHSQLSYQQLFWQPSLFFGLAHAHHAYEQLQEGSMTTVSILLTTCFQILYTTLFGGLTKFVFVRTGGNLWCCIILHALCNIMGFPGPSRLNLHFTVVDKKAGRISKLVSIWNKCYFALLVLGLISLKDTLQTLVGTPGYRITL
UCH37 DUB inh: inhibitors of human deubiquitinating enzyme UCH37; purified proteasome/UCH37, Ub-AMC cleavage fluorescence; inhibition, % (test concentration not listed); 330,000 tested, 0.33% active;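 active means mean inhibition over replicate wells above about 20%, limit read from the data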
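Test system – human UCH37 enzyme supplied as purified proteasome complex · Incubation – 30 min preincubation with enzyme, 25 min cleavage at room temperature · Detection – AMC fluorescence from Ub-AMC cleavage, excitation 355 nm, emission 460 nm · Benchmarks – no-proteasome wells (full inhibition) and compound-free wells (no inhibition)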
MEKK2mut PB1 HTS: signal of MEK5 binding to mutant human MEKK2 PB1 domain. bead flow cytometry, Alexa488-MEK5 binding to MEKK2 mutant. percent response, % at 10 µM. 290,000 tested, 0.35% active; in the data active means percent response above about 24%, passing the limit was not always enough
T cell HTS: modulates CD8 T cell binding to vesicles; 330,000 tested, 0.068% active; response (vesicle binding), % at 7 µM; 2C CD8+ T cell-vesicle binding, flow cytometry; hits give low values;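 active means response, share of CD8 T cells binding vesicles, and their 90th percentile fluorescence all below set limits, cut at about 80% in these data, passing the limit was not always enough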;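 further: values below 100% mean blocked vesicle binding to the CD8+ T cells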
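incubation = binding step 1.5 h, 37 °C, antibody labelling 20 min, ice | test system = 2C mouse CD8+ T cells | read-out basis = percent CD8+ FL2 mean versus row control | controls = Peptide-free naked vesicles (low) and QL9 vesicles with 0.7% DMSO vehicle (high) | detection = flow cytometry of vesicle-bound cells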
MEKK2wt confirm: raises or lowers MEK5 binding to wildtype human MEKK2, retest | binding response (% of control), % at 10 µM | 5,900 tested, 2.4% active | AID 1892 | bead flow cytometry, Alexa488-MEK5 binding to MEKK2 WT; actives lie on both sides | shares compounds with MEKK3 PB1 HTS; in the data active means binding response below about 16% or above about 210%; inactive means in between
MEKK2mut confirm: signal of MEK5 binding to mutant human MEKK2, retest; shares compounds with MEKK3 PB1 HTS; bead flow cytometry, Alexa488-MEK5 binding to MEKK2 mutant; percent response, % at 10 µM; 5,900 tested, 2% active; in the data active means percent response mostly above about 71%, no sharp cut-off; inactive means mostly below about 38%;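 further: higher means compound restores mutant binding toward wildtype level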
MEKK3 confirm: confirmation of inhibitors of MEK5 binding to human MEKK3; shares compounds with MEKK3 PB1 HTS; bead flow cytometry, Alexa488-MEK5 binding to MEKK3; hits give low values; binding response (% of control), % at 10 µM; 5,900 tested, 1.8% active;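 active means binding response below 72% of control, or above a set upper limit, though filed actives all read lower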
Numbers stand for hits; 0 = inactive; ? = inconclusive; - = no result shown; + = active, no number; [ ] = remark or other dose.

SMILES	MEKK3 PB1 HTS	MEKK2 WT-MEK5	Rce1 inhib	UCH37 DUB inh	MEKK2mut PB1 HTS	T cell HTS	MEKK2wt confirm	MEKK2mut confirm	MEKK3 confirm
Fc1cccc(Nc2nc3ccccc3n3nnnc23)c1	0	0	0	0	0	0	-	-	-
Cc1cc(C(=O)NN=Cc2cc(Br)cc(Br)c2OC(=O)c2cccc(F)c2)n[nH]1	-	-	-	0	-	-	-	-	-
CCOc1nc(Nc2ccc(OC)c(Cl)c2)nc(N2CCN(c3ccc(OC)cc3)CC2)n1	79[inhibitor]	0	0	0	33	0	0	0	0
C/C=C1\COC(C(=O)NCCCN2CCCC2=O)(C(F)(F)F)C=C1C=C(C)C (stereo not drawn)	78.0[inhibitor]	0	0	0	0	0	0	0	0
Cc1ccc2nc(N=C(N)N)nc(C)c2c1	0	0	0	0	0	0	-	-	-
COc1ccc(NC(=O)CC(C)=NNC(=O)c2ccccn2)c(OC)c1	-	-	-	0	-	-	-	-	-
CN(C)c1ccc(/C=C(\C#N)C(=O)Nc2nc3c(s2)CCN(Cc2ccccc2)C3)cc1	0	71[inhibitor]	0	0	0	0	0	0	0
Cc1ccc2nc(Cl)c(C3CC(c4ccco4)=NN3S(C)(=O)=O)cc2c1 (stereo not drawn)	72[inhibitor]	0	0	0	0	0	0	0	0
CCCCCCOc1ccc(/C(C)=N/NC2=NCCN2)cc1	0	204	0	-	36	0	0	0	0
CN1CCN(CC(=O)Nc2nc(-c3c[nH]c4ccccc34)cs2)CC1	0	145	0	0	0	0	0	0	0
O=C1C2C3c4ccccc4C(c4ccccc43)C2C(=O)N1N=Cc1cccc(O)c1 (stereo not drawn)	-	-	-	0	-	-	-	-	-
COc1cc(CN2CCN(c3ccccc3C)CC2)cc([N+](=O)[O-])c1O	62.0[inhibitor]	49.0[inhibitor]	0	0	0	0	0	0	0
Cc1cc2[nH]c3c(c[n+](C)c4ccccc34)c2cc1C	0	144	0	0	0	0	0	73	0
O=C(Nc1ccc(CN2CCCCC2)cc1)Nc1ccc(Br)cc1Cl	0	165.0	0	0	0	0	0	0	0
COc1ccc(/C=N/NC(=O)c2[nH]c3ccc(Br)cc3c2-c2ccccc2)cc1	147.0	0	0	-	0	0	0	0	0
COCCNC(=O)c1c(NC(=O)c2nc(SC)ncc2Cl)sc2c1CCCC2	82[inhibitor]	0	0	0	0	0	0	0	0
CCOc1cccc2sc(N(CCN(CC)CC)C(=O)c3ccc(S(=O)(=O)N4CCCC4)cc3)nc12	0	0	0	0	0	0	-	-	-
CN1CCc2c(sc3c2C(=O)NC(c2ccco2)N3)C1 (stereo not drawn)	0	0	-	0	0	0	-	-	-
O=c1[nH]c(SCC2CCCCO2)nc2ccccc12 (stereo not drawn)	73[inhibitor]	0	0	0	0	0	0	0	0
CCN(CC)c1ccc(/C=N/OCC(=O)Nc2cccc(C)c2)cc1	0	61.0[inhibitor]	0	-	0	0	0	0	0
CCN(CC)CCN(C(=O)c1ccc2c(c1)CCCC2)c1nc2c(C)cccc2s1	0	158	0	0	29	0	0	0	0
Cc1ccnn1CC(=O)NN=Cc1cn[nH]c1-c1ccccc1	-	-	-	0	-	-	-	-	-
O=C(NN=Cc1c(O)ccc2ccccc12)Nc1ccccc1	-	-	-	0	-	-	-	-	-
C=CCNC(=O)CC(=O)NN=Cc1ccc(C(=O)OC)cc1	-	-	-	0	-	-	-	-	-
Cn1c(/C=N/Nc2nc3ccccc3[nH]2)nc2ccccc21	0	0	0	-	0	0	-	-	-
SMILES	MEKK3 PB1 HTS	MEKK2 WT-MEK5	Rce1 inhib	UCH37 DUB inh	MEKK2mut PB1 HTS	T cell HTS	MEKK2wt confirm	MEKK2mut confirm	MEKK3 confirm
CN1CCc2c(sc3c2C(=O)NC(c2cn(Cc4ccccc4)c4ccccc24)N3)C1 (stereo not drawn)	0	182	0	0	66	0	240	107	0
Cc1cccc2cc(/C=N/Nc3ccc(C(=O)O)cc3)c(Cl)nc12	66.0[inhibitor]	0	-	-	0	0	0	0	0
C/C=C(\C)C(=O)NCCN1C2=NC[C@H](Cc3ccccc3)N2C[C@H]1Cc1ccc(O)cc1	0	153	0	0	0	0	0	0	0
COc1cccc(NC(=S)N(CCCN2CCCC2)Cc2cccn2Cc2ccc(Cl)cc2)c1	0	177	0	0	55	0	0	0	0
CN1CCCN(C(=O)CSc2ccccc2)CC1	0	0	0	0	0	0	-	-	-
COc1cccc(CN2CCN(Cc3ccc(O)cc3)CC2CCO)c1 (stereo not drawn)	46[inhibitor]	0	0	0	0	0	0	0	0
O=C(O)c1cccc(Cn2c(Cl)c(C=NNC(=O)c3ccccc3Cl)sc2=O)c1	-	-	-	0	-	-	-	-	-

Compound activity as filed in PubChem.
